Measured values published in PMC2834294 (Chemistry & biology, 2010).

Key:
[1] = biological target: T1, TRPML3 (Homo sapiens, UniProt Q8TDD5); format: cell-based; conditions: HEK293, read-out: Max % Activation (TRPML3)
T1 sequence (Q8TDD5 1-553): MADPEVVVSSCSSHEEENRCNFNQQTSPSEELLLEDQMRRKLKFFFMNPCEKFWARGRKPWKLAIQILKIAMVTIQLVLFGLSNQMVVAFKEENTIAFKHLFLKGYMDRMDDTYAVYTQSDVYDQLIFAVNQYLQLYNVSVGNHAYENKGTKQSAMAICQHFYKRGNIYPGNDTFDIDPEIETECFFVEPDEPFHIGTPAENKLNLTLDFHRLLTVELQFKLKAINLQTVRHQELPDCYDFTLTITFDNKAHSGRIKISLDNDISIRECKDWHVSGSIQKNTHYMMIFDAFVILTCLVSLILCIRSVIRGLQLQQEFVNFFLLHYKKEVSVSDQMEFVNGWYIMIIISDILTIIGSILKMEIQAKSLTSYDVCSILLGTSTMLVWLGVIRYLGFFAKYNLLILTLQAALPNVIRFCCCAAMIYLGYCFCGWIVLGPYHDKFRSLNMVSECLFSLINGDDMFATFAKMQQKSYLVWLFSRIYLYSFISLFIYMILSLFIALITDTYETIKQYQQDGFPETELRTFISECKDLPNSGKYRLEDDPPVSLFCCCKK
In short: (§1)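 HEK293 lines stably expressed YFP-fused human TRPML3 or zebrafish TRPN1 (G418 0.8 mg/ml, twice subcloned) and were plated at 1,500 cells/well for 23 h at 37 °C. After Fluo-8 loading (1 h 37 °C, 30 min RT), a 5 s basal read and 120 s post-addition read were taken. Max/basal ratios were normalized to DMSO and carbachol (87 µM).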

[2] = biological target: danio rerio TRPN1 (Danio rerio, UniProt Q7T1G6); format: cell-based; conditions: for Emax: HEK293, read-out: Max % Activation (Control); for activity against TRPN1: compounds tested from powders
In short: as §1

[3] = biological target: T1, TRPML3; experiment: Fura-2 calcium imaging, HEK293 cells transiently expressing TRPML3; format: cell-based; conditions: for ⊗F340/F380 (TRPML3): 10 µM compound, mean ±SEM (n≥3); for kinetics of intracellular calcium increase: TRPML3-transfected HEK293 cells
In short: (§2)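 HEK293 cells were transiently transfected (Genejammer) with the human channel construct or YFP control and measured 24 h later. Cells on glass coverslips were loaded with 4 µM fura-2-AM in bath solution (mM: 138 NaCl, 6 KCl, 2 MgCl2, 2 CaCl2, 10 HEPES, 5.5 D-glucose; pH 7.4). Compounds were applied at 10 µM and the F340/F380 ratio recorded. Values are mean ± SEM, n≥3.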

[4] = tested on: YFP-expressing HEK293 cells; experiment: Fura-2 calcium imaging, YFP-expressing HEK293 cells; format: cell-based; conditions: mean ±SEM (n≥3)
In short: as §2

[5] = biological target: T1, TRPML3; experiment: Whole-cell patch-clamp, HEK293 cells transiently transfected with TRPML3; format: cell-based; conditions: for nA/pF (-80 mV) (TRPML3): current density at −80 mV, 10 µM in standard bath solution, mean ±SEM (n≥3); for average current density relative to constitutively active TRPML3 A419P: whole-cell, −80 mV
In short: (§3)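 Whole-cell patch clamp was done on HEK293 cells 24 h after transient transfection with human TRPML3 or YFP; constitutively active TRPML3(A419P) cells served as positive control. Bath solution (mM): 138 NaCl, 5.4 KCl, 2 MgCl2, 2 CaCl2, 10 HEPES, 10 d-glucose; pH 7.4. Pipette solution (mM): 140 CsCl, 10 HEPES, 3 ATP-Na, 1 BAPTA, 2 MgCl2; pH 7.2. Compounds at 10 µM were perfused. Capacitance-normalized current at −80 mV is reported as mean ± SEM, n≥3.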

[6] = biological target: T2, TRPML2 (Homo sapiens, UniProt Q8IZK6); experiment: Fura-2 calcium imaging, HEK293 cells expressing TRPML2; format: cell-based; conditions: 10 µM
T2 sequence (Q8IZK6 1-566): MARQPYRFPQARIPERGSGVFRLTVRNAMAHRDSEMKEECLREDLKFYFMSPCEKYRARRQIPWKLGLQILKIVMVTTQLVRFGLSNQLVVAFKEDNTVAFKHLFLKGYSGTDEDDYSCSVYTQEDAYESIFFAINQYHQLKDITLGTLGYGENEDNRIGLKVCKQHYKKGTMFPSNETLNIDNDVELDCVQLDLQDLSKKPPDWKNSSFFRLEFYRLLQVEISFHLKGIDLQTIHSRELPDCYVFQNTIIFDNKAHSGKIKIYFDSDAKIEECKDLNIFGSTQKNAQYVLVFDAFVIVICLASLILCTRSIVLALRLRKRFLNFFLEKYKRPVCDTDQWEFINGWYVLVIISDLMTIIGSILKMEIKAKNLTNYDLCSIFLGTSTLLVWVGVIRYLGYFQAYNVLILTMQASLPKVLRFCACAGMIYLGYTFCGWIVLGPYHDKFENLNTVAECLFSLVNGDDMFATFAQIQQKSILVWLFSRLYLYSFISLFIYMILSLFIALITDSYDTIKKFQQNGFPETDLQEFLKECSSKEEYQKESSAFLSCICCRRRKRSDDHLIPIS
In short: as §2

[7] = tested on: cochlear hair cells; experiment: Recording from acutely isolated cochlear hair cells; format: cell-based, rat; conditions: up-to 100 µM; in SBS, SN-2 also in ELS
[8] = biological target: T3, TRPML3 coexpressed with TRPML1 (Homo sapiens, UniProt Q8TDD5); experiment: Calcium imaging, HEK293 cells coexpressing TRPML3 with TRPML1; format: cell-based; conditions: 10 µM
T3 sequence (Q8TDD5 1-553): T1 sequence (Q8TDD5 1-553)
In short: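 Human TRPML3 and TRPML1 were transiently coexpressed in HEK293 cells (Genejammer) and imaged 24 h post-transfection. Cells on glass coverslips were loaded with 4 μM fura-2-AM in bath solution (mM: 138 NaCl, 6 KCl, 2 MgCl₂, 2 CaCl₂, 10 HEPES, 5.5 D-glucose, pH 7.4) and read on a monochromator imaging system. Test compound was 10 μM. Mean ± SEM, n≥3 independent experiments, 20–30 cells each.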

[9] = tested on: TRPML3; format: cell-based; conditions: 10 µM compound; ELS 2 mM Na+, 150 mM K+
In short: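 Whole-cell recordings used HEK293 cells expressing TRPML3 with 100% series-resistance compensation. Pipette solution (mM): 140 CsCl, 10 HEPES, 3 ATP-Na, 1 BAPTA, 2 MgCl2; pH 7.2. Compound at 10 µM was perfused in endolymph-like solution (mM: 2 NaCl, 150 KCl, 0.25 CaCl2, 10 HEPES, 10 glucose; pH 7.4) or in standard bath. Inward current at −80 mV was normalized to capacitance.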

[10] = biological target: T4, TRPML3 coexpressed with dynamin (Homo sapiens, UniProt Q8TDD5); experiment: Calcium imaging, HEK293 cells coexpressing wild type dynamin with TRPML3; format: cell-based; conditions: compared to control experiments
T4 sequence (Q8TDD5 1-553): T1 sequence (Q8TDD5 1-553)
In short: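 HEK293 cells were transiently cotransfected (Genejammer) with wild-type dynamin and TRPML3 and imaged 24 h later. Cells on glass coverslips were loaded with 4 µM fura-2-AM in bath solution (mM: 138 NaCl, 6 KCl, 2 MgCl2, 2 CaCl2, 10 HEPES, 5.5 D-glucose; pH 7.4). Responses to activators were compared with control transfections.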

[11] = tested on: YFP-expressing HEK293 cells; experiment: Whole-cell patch-clamp, YFP-expressing HEK293 cells; format: cell-based; conditions: current density at −80 mV, mean ±SEM (n≥3)
In short: as §3

Chain of danio rerio TRPN1 (Q7T1G6 1-1614): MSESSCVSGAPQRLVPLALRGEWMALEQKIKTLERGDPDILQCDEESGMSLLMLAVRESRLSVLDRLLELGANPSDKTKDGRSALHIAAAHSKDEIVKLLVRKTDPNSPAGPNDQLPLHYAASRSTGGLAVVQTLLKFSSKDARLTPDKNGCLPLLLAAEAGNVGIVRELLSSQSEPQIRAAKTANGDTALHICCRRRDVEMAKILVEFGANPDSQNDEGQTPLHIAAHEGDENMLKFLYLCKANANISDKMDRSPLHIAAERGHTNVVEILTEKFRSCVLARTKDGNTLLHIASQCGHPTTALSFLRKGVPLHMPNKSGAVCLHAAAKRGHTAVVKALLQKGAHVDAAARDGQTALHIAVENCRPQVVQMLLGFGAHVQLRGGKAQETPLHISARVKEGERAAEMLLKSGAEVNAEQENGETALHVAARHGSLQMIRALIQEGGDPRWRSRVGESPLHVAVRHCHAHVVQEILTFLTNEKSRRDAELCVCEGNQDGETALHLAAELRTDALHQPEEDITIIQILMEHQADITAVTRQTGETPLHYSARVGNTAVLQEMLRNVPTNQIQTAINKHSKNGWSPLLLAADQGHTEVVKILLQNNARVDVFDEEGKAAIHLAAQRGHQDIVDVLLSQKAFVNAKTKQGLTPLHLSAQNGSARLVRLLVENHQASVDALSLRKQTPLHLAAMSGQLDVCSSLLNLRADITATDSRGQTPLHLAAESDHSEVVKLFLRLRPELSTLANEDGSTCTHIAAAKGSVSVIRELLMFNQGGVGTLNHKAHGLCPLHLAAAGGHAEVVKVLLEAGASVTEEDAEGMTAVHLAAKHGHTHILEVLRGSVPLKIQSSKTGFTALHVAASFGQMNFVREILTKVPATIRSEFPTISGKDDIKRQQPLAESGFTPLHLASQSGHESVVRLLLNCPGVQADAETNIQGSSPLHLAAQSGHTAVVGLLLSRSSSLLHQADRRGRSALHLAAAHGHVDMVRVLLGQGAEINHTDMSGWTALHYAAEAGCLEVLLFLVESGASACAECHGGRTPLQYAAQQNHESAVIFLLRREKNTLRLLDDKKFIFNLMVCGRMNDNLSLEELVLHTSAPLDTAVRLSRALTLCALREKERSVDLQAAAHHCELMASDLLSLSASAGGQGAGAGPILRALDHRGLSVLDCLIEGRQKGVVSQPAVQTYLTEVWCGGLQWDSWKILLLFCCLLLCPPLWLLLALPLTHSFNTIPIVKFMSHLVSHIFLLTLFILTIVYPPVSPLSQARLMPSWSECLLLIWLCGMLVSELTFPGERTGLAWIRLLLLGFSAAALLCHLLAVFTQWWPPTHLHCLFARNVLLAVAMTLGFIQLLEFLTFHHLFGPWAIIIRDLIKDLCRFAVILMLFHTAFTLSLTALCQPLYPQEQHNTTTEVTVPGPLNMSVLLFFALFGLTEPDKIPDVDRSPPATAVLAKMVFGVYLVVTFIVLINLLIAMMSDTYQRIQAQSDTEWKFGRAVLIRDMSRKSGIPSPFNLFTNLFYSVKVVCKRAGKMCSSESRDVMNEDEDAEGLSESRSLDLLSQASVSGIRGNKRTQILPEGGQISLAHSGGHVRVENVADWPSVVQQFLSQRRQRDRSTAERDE

Structure (SMILES) | Emax [1] [%] | EC50 [2] [µM] | Emax [2] [%] | activity against TRPN1 [2] | ⊗F340/F380 (TRPML3) [3] | kinetics of intracellular calcium increase [3] | ⊗F340/F380 (Control) [4] | nA/pF (-80 mV) (TRPML3) [5] [nA/pF] | average current density relative to constitutively active TRPML3 A419P [5] | response in HEK293 cells expressing TRPML2 [6] | TRPML3 channel activity in cochlear hair cells [7] | calcium imaging response when TRPML1 was coexpressed with TRPML3 [8] | increase in current densities, compound + ELS vs ELS alone or compound in SBS [9] [fold] | response when wild type dynamin coexpressed with TRPML3 in HEK293 cells [10] | nA/pF (-80 mV) (Control) [11] [nA/pF]
O=S(=O)(NC1CCCCC1N1CCOCC1)c1ccc(Cl)cc1 (centres unmarked) [SF-21, 4-chloro-N-(2-morpholin-4-ylcyclohexyl)benzenesulfonamide] | 200 ± 7 | 14.2 ± 2.03 | 61 ± 2 | significant activity against TRPN1 | 1.38 ±0.10 | much more rapid increase than the other compounds | 0.033 ±0.008 | −0.55 ±0.08 | Stronger responses | elicited responses | Neither compound at concentrations of up-to 100 µM, with or without endolymph-like extracellular solution, elicited TRPML3 channel activity | strong reduction of the calcium imaging responses |  |  | 
Cc1ccc(S(=O)(=O)Nc2ccccc2-c2ccccc2)cc1 [SF-24, 4-methyl-N-(2-phenylphenyl)benzenesulfonamide] | 86 ± 7 | > 29.9 | 2 |  | 0.51 ±0.05 |  | 0.016 ±0.023 | −0.02 ±0.01 |  |  |  |  | ≤ 10 | reduction in response | 
CC1=CC(C)(C)N(C(=O)CN2C(=O)c3ccccc3C2=O)c2ccccc21 [SF-51, 2-[2-oxo-2-(2,2,4-trimethylquinolin-1-yl)ethyl]isoindole-1,3-dione] | 175 ± 18 | > 29.9 | 47 ± 3 | significant activity against TRPN1 | 0.78 ±0.03 | slowest kinetics |  | −0.41 ±0.10 | Stronger responses |  |  |  |  |  | −0.016 ±0.008
CCCC(=O)Oc1c(S(=O)(=O)c2ccc(C)cc2)c(C)nn1C(C)(C)C [SF-71, [2-tert-butyl-5-methyl-4-(4-methylphenyl)sulfonylpyrazol-3-yl] butanoate] | 85 ± 8 | > 29.9 | 2 ± 1 |  | 0.75 ±0.06 |  |  | −0.08 ±0.02 |  |  |  |  |  |  | −0.012 ±0.006
